Experimental data as given in ChEMBL document CHEMBL1800075, “Tricyclic imidazole antagonists of the Neuropeptide S Receptor” (Bioorg Med Chem Lett, 2010).
pIC50: −log10 of the molar value.

Tests used:
Neuropeptide S receptor = biological target: T1, Neuropeptide S receptor (Homo sapiens, UniProt Q6W5P4); experiment: Antagonist activity at human recombinant NPS receptor expressed in CHOK1 cells assessed as inhibition of NPS-induced calcium mobilization by FLIPR assay; format: functional, cell-based, CHO-K1
T1 sequence (Q6W5P4 whole entry): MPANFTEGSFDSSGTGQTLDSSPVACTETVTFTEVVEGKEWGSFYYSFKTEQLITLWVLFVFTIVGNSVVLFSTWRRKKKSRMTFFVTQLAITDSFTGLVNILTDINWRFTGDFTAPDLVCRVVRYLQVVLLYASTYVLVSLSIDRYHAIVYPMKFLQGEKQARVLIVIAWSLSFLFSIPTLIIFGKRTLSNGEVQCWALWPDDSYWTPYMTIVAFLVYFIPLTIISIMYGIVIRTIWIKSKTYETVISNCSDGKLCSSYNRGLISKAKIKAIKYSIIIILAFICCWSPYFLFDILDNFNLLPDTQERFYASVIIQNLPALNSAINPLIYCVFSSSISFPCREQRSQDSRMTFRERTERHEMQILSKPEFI
Summary of the method: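 Dual-sequence FLIPR Ca2+ mobilization on CHOK1 cells expressing recombinant NPSR, plated 24 h ahead at 15 K cells/well. Cells washed and loaded with Fluo4AM for 1 h at 37 °C, 5% CO2. Inhibition taken relative to NPS-stimulated control wells; IC50 from 4-parameter logistic fits; mean ± S.D. of multiple determinations.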

[1] = Passive permeability of the compound; format: ADME; settings: not told
[2] = biological target: rat MDR1 (ABCB1, P-glycoprotein) (Rattus norvegicus, UniProt P43245); experiment: Permeability of the compound assessed as rat MDR1-mediated directional transport ratio by cell based assay; settings: not told
rat MDR1 (ABCB1, P-glycoprotein), sequence (P43245 whole entry): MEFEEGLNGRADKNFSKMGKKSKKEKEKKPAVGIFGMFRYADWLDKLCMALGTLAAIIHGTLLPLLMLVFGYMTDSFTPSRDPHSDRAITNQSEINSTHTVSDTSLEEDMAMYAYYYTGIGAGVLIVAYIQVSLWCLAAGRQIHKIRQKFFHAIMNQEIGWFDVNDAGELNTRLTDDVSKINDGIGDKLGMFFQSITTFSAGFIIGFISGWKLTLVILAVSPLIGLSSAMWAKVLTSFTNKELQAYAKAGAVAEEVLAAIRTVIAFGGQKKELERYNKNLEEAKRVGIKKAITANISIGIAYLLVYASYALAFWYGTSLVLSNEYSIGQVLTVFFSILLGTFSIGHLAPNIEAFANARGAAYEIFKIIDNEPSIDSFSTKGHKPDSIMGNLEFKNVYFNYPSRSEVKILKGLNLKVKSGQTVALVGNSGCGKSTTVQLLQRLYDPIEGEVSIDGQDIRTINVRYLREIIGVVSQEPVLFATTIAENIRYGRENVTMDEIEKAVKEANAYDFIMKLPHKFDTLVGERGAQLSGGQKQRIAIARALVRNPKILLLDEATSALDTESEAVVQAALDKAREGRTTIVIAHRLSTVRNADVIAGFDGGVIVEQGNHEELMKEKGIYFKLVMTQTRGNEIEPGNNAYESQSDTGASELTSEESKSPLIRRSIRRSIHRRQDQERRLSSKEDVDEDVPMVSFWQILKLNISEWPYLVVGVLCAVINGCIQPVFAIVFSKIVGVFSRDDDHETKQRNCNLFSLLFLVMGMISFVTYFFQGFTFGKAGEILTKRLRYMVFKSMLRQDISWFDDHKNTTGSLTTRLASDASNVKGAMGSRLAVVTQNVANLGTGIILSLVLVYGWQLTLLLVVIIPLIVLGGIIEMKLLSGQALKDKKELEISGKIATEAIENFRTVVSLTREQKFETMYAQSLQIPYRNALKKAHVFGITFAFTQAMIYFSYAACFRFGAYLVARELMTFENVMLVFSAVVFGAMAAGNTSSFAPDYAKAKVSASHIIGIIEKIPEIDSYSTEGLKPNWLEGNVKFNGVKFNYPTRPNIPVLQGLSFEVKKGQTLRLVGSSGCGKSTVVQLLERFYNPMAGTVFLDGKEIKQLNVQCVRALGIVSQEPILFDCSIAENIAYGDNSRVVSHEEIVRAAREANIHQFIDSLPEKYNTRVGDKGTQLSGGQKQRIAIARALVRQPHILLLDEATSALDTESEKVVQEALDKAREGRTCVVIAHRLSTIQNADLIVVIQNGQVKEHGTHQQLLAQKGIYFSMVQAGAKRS
Summary of the method: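 Rat MDR1 directional transport ratio, calculated as (B–A)/(A–B). Average of three experiments; interassay variability 20%.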

[3] = Unbound fraction in rat plasma by ultracentrifugation; format: ADME, cell-free
[4] = Drug level in rat cerebrospinal fluid at 75 mg/kg, ip after 2 hrs; format: ADME, organism-based; design: dose 75 mg/kg, route intraperitoneal; settings: read-out: Drug uptake
Summary of the method: (§1)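 Compound given to rats at 75 mpk IP as a solution in 25% HPB-cyclodextrin. CSF and plasma sampled at 30 min and 2 h.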

Thromboxane A2 receptor = biological target: T2, Thromboxane A2 receptor (Homo sapiens, UniProt P21731); experiment: Inhibition of thromboxane A2 receptor
T2 sequence (P21731 whole entry): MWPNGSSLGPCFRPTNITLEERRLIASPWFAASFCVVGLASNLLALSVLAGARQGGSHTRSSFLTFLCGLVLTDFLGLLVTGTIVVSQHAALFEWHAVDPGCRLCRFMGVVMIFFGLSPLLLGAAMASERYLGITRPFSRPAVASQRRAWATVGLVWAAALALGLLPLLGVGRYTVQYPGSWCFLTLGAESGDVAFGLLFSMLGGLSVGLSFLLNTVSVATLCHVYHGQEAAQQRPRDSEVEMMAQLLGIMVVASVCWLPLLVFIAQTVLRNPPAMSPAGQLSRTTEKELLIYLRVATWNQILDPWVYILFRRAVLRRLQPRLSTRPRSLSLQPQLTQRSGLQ

[5] = AUC (0 to infinity) in rat at 2 mg/kg, po; format: ADME, organism-based; design: time infinity, dose 2 mg/kg, route oral; settings: plasma
[6] = Lipophilicity, log D of the compound by HPLC method; format: physicochemical
[7] = Inhibition of melatonin receptor
[8] = Drug level in rat cerebrospinal fluid at 75 mg/kg, ip after 30 mins; format: ADME, organism-based; design: dose 75 mg/kg, route intraperitoneal; settings: read-out: Drug uptake; summary of the method: as §1
[9] = Inhibition of sodium channel site 2
[10] = Ratio drug level in CSF to plasma in rat at 75 mg/kg, ip; format: ADME, organism-based; design: dose 75 mg/kg, route intraperitoneal; summary of the method: as §1
[11] = AUC (0 to infinity) in rat at 10 mg/kg, po; format: ADME, organism-based; design: time infinity, dose 10 mg/kg, route oral; settings: plasma
Plasma [12] = experiment: Unbound free concentration in rat plasma at 30 mg/kg, ip measured after 1 hr; format: ADME, organism-based; design: dose 30 mg/kg, route intraperitoneal; settings: in vivo
Summary of the method: (§2)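 Compound dosed to rats at 30 mpk IP. Plasma levels measured at 30 min, 1 h and 2 h. Unbound exposures obtained by correcting for plasma free fraction.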

[13] = Drug level in plasma of rat at 30 mg/kg, ip measured after 2 hrs; format: ADME, organism-based; design: dose 30 mg/kg, route intraperitoneal; summary of the method: as §2
Plasma [14] = experiment: Unbound free concentration in rat plasma at 30 mg/kg, ip measured after 30 mins; format: ADME, organism-based; design: dose 30 mg/kg, route intraperitoneal; settings: in vivo, 0.5 h; summary of the method: as §2
[15] = Drug level in plasma of rat at 30 mg/kg, ip measured after 30 mins; format: ADME, organism-based; design: dose 30 mg/kg, route intraperitoneal; summary of the method: as §2
Plasma [16] = experiment: Unbound free concentration in rat plasma at 30 mg/kg, ip measured after 2 hrs; format: ADME, organism-based; design: dose 30 mg/kg, route intraperitoneal; settings: in vivo; summary of the method: as §2
Cannabinoid receptor 1 = Cannabinoid receptor 1 (Homo sapiens, UniProt P21554); experiment: Inhibition of CB1 receptor
Cannabinoid receptor 1, sequence (P21554 whole entry): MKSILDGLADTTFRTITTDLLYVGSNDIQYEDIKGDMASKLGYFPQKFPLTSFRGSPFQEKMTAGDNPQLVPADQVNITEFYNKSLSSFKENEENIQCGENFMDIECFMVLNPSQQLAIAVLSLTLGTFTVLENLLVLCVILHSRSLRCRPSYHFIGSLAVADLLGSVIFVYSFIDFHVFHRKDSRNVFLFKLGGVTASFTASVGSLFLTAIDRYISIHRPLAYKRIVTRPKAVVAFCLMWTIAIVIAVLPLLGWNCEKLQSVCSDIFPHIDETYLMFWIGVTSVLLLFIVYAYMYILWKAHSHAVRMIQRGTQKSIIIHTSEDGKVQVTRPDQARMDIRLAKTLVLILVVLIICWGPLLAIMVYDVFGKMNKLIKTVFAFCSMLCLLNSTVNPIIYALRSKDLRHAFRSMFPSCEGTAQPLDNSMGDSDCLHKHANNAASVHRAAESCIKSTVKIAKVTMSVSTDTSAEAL

[17] = Drug level in plasma of rat at 30 mg/kg, ip measured after 1 hr; format: ADME, organism-based; design: dose 30 mg/kg, route intraperitoneal; summary of the method: as §2
[18] = Clearance in iv dosed rat; format: ADME, organism-based; settings: in vivo
Summary of the method: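 IV clearance in rats measured in cassette dosing experiments.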

[19] = Lipophilicity, log P of the compound; format: physicochemical; settings: octanol/water

Row | SMILES | pIC50 (Neuropeptide S receptor) | efflux ratio [2] | fraction unbound [3] | further results
1 | Fc1ccc(C2(CC3CCOCC3)c3ccccc3-c3nccn32)cc1 (configuration not stated) | 6.18 | – | – | –
2 | Fc1ccc(C2(Cc3ccccc3)c3ccccc3-c3nccn32)cc1 (configuration not stated) | 6.47 | – | – | –
3 | Clc1ccc(C2(Cc3ccccc3)c3ccccc3-c3nccn32)cc1 (configuration not stated) | 6.45 | – | – | –
4 | Cc1ccc(C2(Cc3ccccc3)c3ccccc3-c3nccn32)cc1 (configuration not stated) | 5.88 | – | – | –
5 | N#Cc1ccc(C2(Cc3ccccc3)c3ccccc3-c3nccn32)cc1 (configuration not stated) | 6.41 | 0.9 | 0.17 | Papp [1]: 33 ×10⁻⁶ cm/s
6 | Brc1cccc(C2(Cc3ccccc3)c3ccccc3-c3nccn32)c1 (configuration not stated) | 5.76 | – | – | –
7 | N#Cc1cccc(C2(Cc3ccccc3)c3ccccc3-c3nccn32)c1 (configuration not stated) | 5.50 | – | – | –
8 | Brc1ccc(C2(Cc3ccccc3)c3ccccc3-c3nccn32)cn1 (configuration not stated) | 5.82 | – | – | –
9 | Brc1ccc(C2(Cc3ccccc3)c3ccccc3-c3nccn32)nc1 (configuration not stated) | 5.66 | – | – | –
10 | N#Cc1ccc(C2(CC3CCOCC3)c3ccccc3-c3nccn32)cc1 (configuration not stated) | 6.20 | – | – | –
11 | Clc1ccc(C2(CC3CCOCC3)c3ccccc3-c3nccn32)cc1 (configuration not stated) | 6.87 | 1.4 | 0.018 | Papp [1]: 31 ×10⁻⁶ cm/s
12 | Brc1ccc(C2(CC3CCCC3)c3ccccc3-c3nccn32)cn1 (configuration not stated) | 6.07 | 1.3 | 0.013 | Papp [1]: 25 ×10⁻⁶ cm/s
13 | N#Cc1ccc(C2(CC3CCCC3)c3ccccc3-c3nccn32)cc1 (configuration not stated) | 6.84 | 0.6 | 0.011 | Papp [1]: 22 ×10⁻⁶ cm/s
14 | N#Cc1ccc(C2(CC3CCCCC3)c3ccccc3-c3nccn32)cc1 (configuration not stated) | 6.94 | 1.6 | – | Papp [1]: 17 ×10⁻⁶ cm/s
15 | COc1ccc2c(c1)C(CC1CCOCC1)(c1ccc(Cl)cc1)n1ccnc1-2 (configuration not stated) | 7.09 | 1.3 | 0.016 | concentration at 2 h [4]: 153 nM; pIC50 (Thromboxane A2 receptor): 5.15; AUC(0-inf) [5]: 0.114 µM·h; logD [6]: 3.2; pIC50 [7]: 5.89; concentration at 0.5 h [8]: 594 nM; pIC50 [9]: 5.40; Ratio [10]: 1%
16 | COc1cccc2c1C(CC1CCOCC1)(c1ccc(Cl)cc1)n1ccnc1-2 (configuration not stated) | 7.34 | – | 0.008 | AUC(0-inf) [11]: 0.425 µM·h
17 | COc1ccc2c(c1)C(CCC(=O)N1[C@H](C)CC[C@@H]1C)(c1ccc(Cl)cc1)n1ccnc1-2 (some centres not stated) | 7.30 | 2.2 | 0.007 | AUC(0-inf) [5]: 0.115 µM·h
18 | CCN(CC)C(=O)CCC1(c2ccc(Cl)cc2)c2c(OC)cccc2-c2nccn21 (configuration not stated) | 7.37 | 2.9 | 0.013 | Cp(f) (Plasma [12]): 66 nM; concentration at 2 h [13]: 3000 nM; Cp(f) (Plasma [14]): 101 nM; concentration at 0.5 h [15]: 7800 nM; AUC(0-inf) [11]: 1.15 µM·h; Cp(f) (Plasma [16]): 39 nM; pIC50 (Cannabinoid receptor 1): 5.22; concentration at 1 h [17]: 5100 nM

Row | SMILES | pIC50 (Neuropeptide S receptor) | efflux ratio [2] | fraction unbound [3] | further results
19 | Brc1ccc(C2(Cc3ccccc3)c3cccnc3-c3nccn32)cc1 (configuration not stated) | 5.84 | – | – | –
20 | CCC1CCCCN1C(=O)CCC1(c2ccc(Cl)cc2)c2ccccc2-c2nccn21 (mixture of isomers) | 6.88 | 1.6 | 0.011 | clearance [18]: 20 mL/min/kg
21 | CC(C1CCN(C(=O)CCC2(c3ccc(Cl)cc3)c3ccccc3-c3nccn32)CC1)N1CCCC1 (mixture of isomers) | 6.90 | 34.2 | 0.081 | clearance [18]: 38 mL/min/kg
22 | O=C(CCC1(c2ccc(Cl)cc2)c2ccccc2-c2nccn21)N1C2CCCC1CC2 (mixture of isomers) | 7.02 | 1.7 | 0.006 | clearance [18]: 34 mL/min/kg
23 | C[C@@H]1CC[C@H](C)N1C(=O)CCC1(c2ccc(Cl)cc2)c2ccccc2-c2nccn21 (mixture of isomers) | 7.04 | 1.5 | 0.006 | clearance [18]: 36 mL/min/kg
24 | CC(C1CCN(C(=O)CCC2(c3ccc(Cl)cc3)c3ccccc3-c3nccn32)CC1)N1CCC(F)(F)C1 (mixture of isomers) | 6.62 | 2 | 0.029 | clearance [18]: 38 mL/min/kg
25 | Brc1ccc(C2(Cc3ccccc3)c3ccccc3-c3nccn32)cc1 (racemic) | 6.42 | – | – | –
26 | N#Cc1ccccc1CC1(c2ccc(Br)cc2)c2ccccc2-c2nccn21 (racemic) | 6.43 | 1.7 | < 0.01 | Papp [1]: 17 ×10⁻⁶ cm/s
27 | Brc1ccc(C2(Cc3cccnc3)c3ccccc3-c3nccn32)cc1 (racemic) | 6.45 | 2.1 | 0.021 | Papp [1]: 31 ×10⁻⁶ cm/s
28 | Brc1ccc(C2(CC3CCCCC3)c3ccccc3-c3nccn32)cc1 (racemic) | 6.60 | – | – | –
29 | Brc1ccc(C2(CC3CCCC3)c3ccccc3-c3nccn32)cc1 (racemic) | 6.49 | – | – | –
30 | Brc1ccc(C2(CC3CCOCC3)c3ccccc3-c3nccn32)cc1 (racemic) | 7.04 | 1.2 | 0.19 | Papp [1]: 31 ×10⁻⁶ cm/s; clearance [18]: 48 mL/min/kg
31 | Brc1ccc(C2(CCC3CCOCC3)c3ccccc3-c3nccn32)cc1 (racemic) | 6.81 | – | – | –
32 | CC(C)N(C(=O)CCC1(c2ccc(Cl)cc2)c2ccccc2-c2nccn21)C(C)C (racemic) | 7.02 | 1.4 | 0.008 | clearance [18]: 26 mL/min/kg
33 | CCN(C(=O)CCC1(c2ccc(Cl)cc2)c2ccccc2-c2nccn21)C(C)C (racemic) | 6.86 | 2.3 | 0.007 | clearance [18]: 31 mL/min/kg
34 | CCN(CC)C(=O)CCC1(c2ccc(Cl)cc2)c2ccccc2-c2nccn21 (racemic) | – | – | – | AUC(0-inf) [11]: 0.18 µM·h; clearance [18]: 38 mL/min/kg
35 | CCN(CC)C(=O)CCC1(c2ccc(Cl)cc2)c2ccccc2-c2nccn21 (single isomer, unassigned) | 7.05 | 2.1 | 0.022 | –
36 | Brc1ccc(C2(Cc3ccccc3)c3ccccc3-c3nccn32)cc1 (stereo in doubt; 2) | 6.79 | – | 0.01 | Papp [1]: 10 ×10⁻⁶ cm/s; logP [19]: > 3.8
